According to ChEMBL document CHEMBL2331550, “Design, synthesis and structure-activity relationship of novel tricyclic benzimidazolone derivatives as potent 18 kDa translocator protein (TSPO) ligands” (Bioorg Med Chem, 2013):
Values after ≈ are worked out from the molar mass of the structure shown.

How the values were obtained:
[1] = biological target: Translocator protein (Rattus norvegicus) (UniProt P16257); test: Displacement of [3H]PK11195 from TSPO in Sprague-Dawley rat kidney mitochondria at 100 nM after 1 hr by liquid scintillation counting analysis
Translocator protein (Rattus norvegicus), sequence (P16257 whole entry, looked up): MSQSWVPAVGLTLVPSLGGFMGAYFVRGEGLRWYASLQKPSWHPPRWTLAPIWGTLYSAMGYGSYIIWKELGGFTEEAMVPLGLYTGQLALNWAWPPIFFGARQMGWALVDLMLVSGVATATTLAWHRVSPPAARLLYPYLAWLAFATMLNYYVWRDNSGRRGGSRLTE

[2] = Metabolic stability in rat liver S9 fraction assessed as compound remaining at 1 uM after 30 mins; assay type: ADME, subcellular; conditions: read-out: Stability
[3] = species on record: Rattus norvegicus; test: Displacement of [3H]flumazenil from CBR in Sprague-Dawley rat cerebral cortex membrane at 10 uM after 1 hr by liquid scintillation counting analysis; assay type: tissue-based
Outline: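 Male SD rat cerebral cortex was homogenised in potassium phosphate buffer (200 mM KCl, 20 mM KOH, 20 mM KH2PO4, pH 7.4) and washed at 32,500×g. Membranes were incubated with 1.0 nM [3H]-flumazenil (final) and 10 µM test compound for 1 h at 25 °C, then GF/B-filtered and counted by scintillation. Nonspecific binding was taken with […]. Percent inhibition of specific binding was measured in duplicate.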

[4] = biological target: Translocator protein (Rattus norvegicus, UniProt P16257); test: Displacement of [3H]PK11195 from TSPO in Sprague-Dawley rat kidney mitochondria after 1 hr by liquid scintillation counting analysis
Translocator protein, sequence (P16257 whole entry, looked up): as above

[5] = Metabolic stability in rat liver S9 fraction assessed as compound remaining at 10 uM after 30 mins; assay type: ADME, subcellular; conditions: read-out: Stability
[6] = Aqueous solubility of the compound at pH 2.5; assay type: physicochemical
[7] = Aqueous solubility of the compound at pH 7.4; assay type: physicochemical

SMILES	remaining at 0.5 h, 1 µM [2]	inhibition [3]	Ki [4]	also measured
CN(C(=O)Cn1c(=O)[nH]c2ccc(-c3ccccc3)cc21)c1ccccc1				inhibition [1]: 86%
CN(C(=O)Cn1c(=O)n2c3c(cc(-c4cccc(C(F)(F)F)c4)cc31)CCC2)c1ccccc1	0%			
CN(C(=O)Cn1c(=O)n2c3c(cc(-c4ccccc4)cc31)CCC2)c1ccc(Cl)cc1	0%	4%	0.13 nM	
CN(C(=O)Cn1c(=O)n2c3c(cc(-c4ccccn4)cc31)CCC2)c1ccccc1	0%			
CN(C(=O)Cn1c(=O)n2c3c(cc(-c4ccccc4)cc31)CCC2)c1ccccc1	12%	14%	0.94 nM	
COc1cccc(-c2cc3c4c(c2)n(CC(=O)N(C)c2ccccc2)c(=O)n4CCC3)c1	1%			
CN(Cc1ccccc1)C(=O)Cn1c(=O)n2c3c(cc(-c4ccccc4)cc31)CCC2	1%	72%	0.23 nM	
CN(C(=O)Cn1c(=O)n2c3c(cc(-c4ccccc4)cc31)OCC2)c1ccccc1	1%	68%	0.21 nM	
CCCN(CCC)C(=O)Cn1c(=O)n2c3c(cc(-c4ccccc4)cc31)CCC2	1%	11%	1.7 nM	
CN(C(=O)Cn1c(=O)n2c3c(cc(-c4ccncc4)cc31)CCC2)c1ccccc1	3%			
CN(C(=O)Cn1c(=O)n2c3c(cc(-c4ccccc4)cc31)CCCC2)c1ccccc1	1%	30%	0.32 nM	
COc1cccc(N(C)C(=O)Cn2c(=O)n3c4c(cc(-c5ccccc5)cc42)CCC3)c1	0%	6%	0.28 nM	
COc1ccc(-c2cc3c4c(c2)n(CC(=O)N(C)c2ccccc2)c(=O)n4CCC3)cc1				remaining at 0.5 h, 10 µM [5]: 2%
COc1ccc(N(C)C(=O)Cn2c(=O)n3c4c(cc(-c5ccccc5)cc42)CCC3)cc1		3%	0.73 nM	remaining at 0.5 h, 10 µM [5]: 0%
CN(C(=O)Cn1c(=O)n2c3c(cc(-c4ccccc4)cc31)CCC2)c1ccncc1	0%	24%	15 nM	
CN(C(=O)Cn1c(=O)n2c3c(cc(-c4ccccc4)cc31)CCC2)c1cccnc1	0%	36%	2.1 nM	
CN(C(=O)Cn1c(=O)n(C)c2ccc(-c3ccccc3)cc21)c1ccccc1				inhibition [1]: 100%
CN(C(=O)Cn1c(=O)n2c3c(cc(Nc4cccnc4)cc31)CCC2)c1ccccc1	41%			solubility [6]: > 1000 µg/mL; solubility [7]: 4 µg/mL (≈ 9.67 µM)
CN(C(=O)Cn1c(=O)n2c3c(cc(-c4ccccc4)cc31)CCC2)c1ccccn1	0%	34%	2.5 nM	
O=C(Cn1c(=O)n2c3c(cc(-c4ccccc4)cc31)CCC2)Nc1ccccc1	62%	27%	33 nM	
CN(C(=O)Cn1c(=O)n2c3c(cccc31)CCC2)c1ccccc1				remaining at 0.5 h, 10 µM [5]: 0%
CN(C(=O)Cn1c(=O)n2c3c(cc(-c4ccccc4)cc31)CCC2)c1cccc(Cl)c1	0%	3%	0.44 nM	
CN(C(=O)Cn1c(=O)n2c3c(cc(-c4cccnc4)cc31)CCC2)c1ccccc1				remaining at 0.5 h, 10 µM [5]: 0%
CN(C(=O)Cn1c(=O)n2c3c(cc(-c4ccc(C(F)(F)F)cc4)cc31)CCC2)c1ccccc1	0%			
CN(C(=O)Cn1c(=O)n2c3c(cc(Br)cc31)CCC2)c1ccccc1				remaining at 0.5 h, 10 µM [5]: 0%
